Experimental data reported in ChEMBL document CHEMBL1123812, “Pyrroloisoquinoline antidepressants. 2. In-depth exploration of structure-activity relationships” (J Med Chem, 1987).
The source made the active and inactive calls.

Assays:
[1] = target: Serotonin 2 (5-HT2) receptor (Rattus norvegicus, UniProt P30994+P08909+P14842); assay: Binding affinity towards 5-hydroxytryptamine 2 receptor; type: protein assay
Mus musculus [2] = organism: Mus musculus; assay: Antagonism of tetrabenazine (TBZ)-induced depression in mice measured for ptosis; type: functional; conditions: Mus musculus; read-out: ED50
Summary of the method: (§1)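 Nonfasted male Swiss Webster mice, 18–24 g, ten per dose level and in saline controls. Test compound given ip 30 min before tetrabenazine 32 mg/kg ip; dose expressed as free base. Motor activity and ptosis scored. Control response ≤90% corrected by Abbott's formula.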

Mus musculus [3] = organism: Mus musculus; assay: Antagonism of tetrabenazine (TBZ)-induced depression measured in mice by motor activity; type: functional; conditions: Mus musculus; read-out: ED50; summary of the method: as §1
[4] = target: Serotonin 1 (5-HT1) receptor (Rattus norvegicus, UniProt P28564+P30940+P19327+P28565); assay: Binding affinity towards serotonin S1 receptor; type: protein assay
Summary of the method: (§2)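 Rat brain crude synaptic membranes in 20 mM NaHEPES pH 7.5. Ligands: α1 cortex […] 0.4 nM, nonspecific with (-)-NE 100 μM, 30 min at 25 °C. […] D2 striatum [3H]spiperone 0.05 nM with (+)-butaclamol 1 μM, 45 min at 37 °C. S1 cortex [3H]5-HT 1 nM plus glutathione and MgCl2, with 5-HT 10 μM, 20 min at 37 °C. […] Samples filtered on GF/B and counted.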

[5] = target: T1, Adrenergic receptor alpha-1 (Rattus norvegicus, UniProt P15823+P23944+P43140); assay: Binding affinity towards alpha-1 adrenergic receptor; type: protein assay
T1 sequence (P15823 whole entry): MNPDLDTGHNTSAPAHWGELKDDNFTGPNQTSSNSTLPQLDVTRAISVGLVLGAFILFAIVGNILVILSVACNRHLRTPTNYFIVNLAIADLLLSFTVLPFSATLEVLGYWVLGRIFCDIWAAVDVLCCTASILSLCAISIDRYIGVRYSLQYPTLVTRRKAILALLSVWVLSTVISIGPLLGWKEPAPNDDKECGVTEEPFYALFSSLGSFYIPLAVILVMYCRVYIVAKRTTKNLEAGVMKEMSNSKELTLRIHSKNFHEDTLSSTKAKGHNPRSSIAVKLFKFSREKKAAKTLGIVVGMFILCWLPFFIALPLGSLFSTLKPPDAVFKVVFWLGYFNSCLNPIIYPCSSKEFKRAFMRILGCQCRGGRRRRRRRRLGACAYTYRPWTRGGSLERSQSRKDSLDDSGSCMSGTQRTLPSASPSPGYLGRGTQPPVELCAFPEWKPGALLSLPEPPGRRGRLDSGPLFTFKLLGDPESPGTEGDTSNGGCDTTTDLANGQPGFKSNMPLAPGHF
T1 sequence (P23944 whole entry): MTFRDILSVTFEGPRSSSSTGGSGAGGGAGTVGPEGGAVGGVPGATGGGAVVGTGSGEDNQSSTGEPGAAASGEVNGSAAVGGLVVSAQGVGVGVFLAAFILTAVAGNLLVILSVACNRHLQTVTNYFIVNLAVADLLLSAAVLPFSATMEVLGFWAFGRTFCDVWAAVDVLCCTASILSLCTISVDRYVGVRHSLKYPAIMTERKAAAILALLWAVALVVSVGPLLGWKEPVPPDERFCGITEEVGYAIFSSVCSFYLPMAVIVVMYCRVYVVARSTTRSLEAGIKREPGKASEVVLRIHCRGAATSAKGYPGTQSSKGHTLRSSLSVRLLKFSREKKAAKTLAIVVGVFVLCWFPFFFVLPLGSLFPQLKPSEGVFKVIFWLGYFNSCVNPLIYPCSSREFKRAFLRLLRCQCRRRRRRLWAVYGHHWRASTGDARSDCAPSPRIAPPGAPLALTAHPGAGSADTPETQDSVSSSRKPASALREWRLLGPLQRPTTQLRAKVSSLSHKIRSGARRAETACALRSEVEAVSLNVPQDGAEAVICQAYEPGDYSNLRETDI
T1 sequence (P43140 whole entry): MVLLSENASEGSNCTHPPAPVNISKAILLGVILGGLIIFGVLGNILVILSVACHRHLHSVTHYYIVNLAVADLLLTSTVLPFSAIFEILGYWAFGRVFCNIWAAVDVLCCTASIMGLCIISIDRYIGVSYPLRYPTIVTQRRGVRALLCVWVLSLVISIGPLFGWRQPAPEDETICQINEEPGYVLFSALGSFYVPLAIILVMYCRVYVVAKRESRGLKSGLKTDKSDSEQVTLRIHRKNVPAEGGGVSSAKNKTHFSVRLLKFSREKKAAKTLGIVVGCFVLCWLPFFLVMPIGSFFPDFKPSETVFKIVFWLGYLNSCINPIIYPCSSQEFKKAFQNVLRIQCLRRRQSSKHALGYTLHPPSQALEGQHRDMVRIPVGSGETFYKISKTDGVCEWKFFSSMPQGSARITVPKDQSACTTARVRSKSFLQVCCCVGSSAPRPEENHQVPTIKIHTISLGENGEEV

[6] = target: D(1A) dopamine receptor (Rattus norvegicus) (UniProt P18901); assay: Binding affinity towards Dopamine receptor D1 at 1.0 uM concentration; summary of the method: as §2
Chain of D(1A) dopamine receptor (Rattus norvegicus) (P18901 whole entry): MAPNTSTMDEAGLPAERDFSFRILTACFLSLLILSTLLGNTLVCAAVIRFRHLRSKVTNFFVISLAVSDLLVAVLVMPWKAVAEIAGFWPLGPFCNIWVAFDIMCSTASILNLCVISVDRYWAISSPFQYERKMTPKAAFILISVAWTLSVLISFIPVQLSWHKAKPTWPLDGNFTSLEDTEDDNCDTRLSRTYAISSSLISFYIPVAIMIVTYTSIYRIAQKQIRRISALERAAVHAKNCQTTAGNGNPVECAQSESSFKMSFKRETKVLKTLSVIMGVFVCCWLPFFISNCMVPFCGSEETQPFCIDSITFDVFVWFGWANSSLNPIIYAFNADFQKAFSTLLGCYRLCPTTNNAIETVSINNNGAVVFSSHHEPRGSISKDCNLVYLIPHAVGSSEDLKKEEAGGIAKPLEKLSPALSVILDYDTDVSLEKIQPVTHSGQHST

[7] = target: D(2) dopamine receptor (Rattus norvegicus) (UniProt P61169); assay: Binding affinity towards dopamine receptor D2 at 1.0 uM concentration; summary of the method: as §2
Chain of D(2) dopamine receptor (Rattus norvegicus) (P61169 whole entry): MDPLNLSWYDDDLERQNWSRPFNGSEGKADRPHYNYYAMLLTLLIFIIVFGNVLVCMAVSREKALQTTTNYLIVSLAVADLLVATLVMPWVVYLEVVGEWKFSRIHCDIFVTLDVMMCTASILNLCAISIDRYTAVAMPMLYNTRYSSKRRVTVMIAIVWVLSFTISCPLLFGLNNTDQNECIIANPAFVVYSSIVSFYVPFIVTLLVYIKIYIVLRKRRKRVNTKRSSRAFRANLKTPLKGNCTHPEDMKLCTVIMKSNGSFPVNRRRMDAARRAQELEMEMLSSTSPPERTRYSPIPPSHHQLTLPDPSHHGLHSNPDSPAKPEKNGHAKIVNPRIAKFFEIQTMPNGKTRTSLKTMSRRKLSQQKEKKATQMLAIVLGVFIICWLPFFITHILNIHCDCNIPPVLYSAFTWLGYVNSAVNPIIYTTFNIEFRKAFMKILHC

Mus musculus [8] = organism: Mus musculus; assay: Gross behavioral effects ascertained in mice; W indicates weak stimulant or depressant activity of little significance.; type: functional, organism-based
Summary of the method: (§3)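 Male Swiss Webster mice, 18–24 g, three per dose, given ip doses of 1, 3, 10, 30, 100 and 300 mg/kg. Observed for gross behavior and held for 4 days. Scored as weak (W), stimulant (S), depressant (D) or convulsant (C).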

[9] = target: Muscarinic acetylcholine receptor (Rattus norvegicus) (UniProt P08482+P08483+P08485+P08911+P10980); assay: Binding affinity towards Muscarinic acetylcholine receptor at 1.0 uM concentration; type: protein assay
[10] = target: Sodium-dependent dopamine transporter (Rattus norvegicus, UniProt P23977); assay: Inhibition of the uptake of tritiated dopamine (DA) in rat synaptosomes; type: subcellular, Brain
Chain of Sodium-dependent dopamine transporter (P23977 whole entry): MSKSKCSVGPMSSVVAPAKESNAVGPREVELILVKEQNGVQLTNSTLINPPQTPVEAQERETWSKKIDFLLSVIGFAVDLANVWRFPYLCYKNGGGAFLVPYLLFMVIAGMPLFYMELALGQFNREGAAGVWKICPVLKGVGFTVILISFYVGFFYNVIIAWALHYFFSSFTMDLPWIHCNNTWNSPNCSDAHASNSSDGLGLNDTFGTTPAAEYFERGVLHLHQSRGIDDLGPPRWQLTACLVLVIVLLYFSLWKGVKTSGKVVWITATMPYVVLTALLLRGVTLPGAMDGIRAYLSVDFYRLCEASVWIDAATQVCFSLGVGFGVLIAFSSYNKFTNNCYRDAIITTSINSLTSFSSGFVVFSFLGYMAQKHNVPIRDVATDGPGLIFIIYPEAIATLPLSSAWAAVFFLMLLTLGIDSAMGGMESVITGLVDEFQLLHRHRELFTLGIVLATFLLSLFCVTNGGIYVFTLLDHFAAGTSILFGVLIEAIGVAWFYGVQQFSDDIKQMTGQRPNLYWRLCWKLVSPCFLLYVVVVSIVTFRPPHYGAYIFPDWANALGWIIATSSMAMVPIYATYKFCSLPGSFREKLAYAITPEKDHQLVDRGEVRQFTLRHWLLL

[11] = target: Norepinephrine transporter (Rattus norvegicus, UniProt Q9WTR4); assay: Inhibition of uptake of tritiated norepinephrine (NE) in rat synaptosomes; type: subcellular, Brain
Chain of Norepinephrine transporter (Q9WTR4 whole entry): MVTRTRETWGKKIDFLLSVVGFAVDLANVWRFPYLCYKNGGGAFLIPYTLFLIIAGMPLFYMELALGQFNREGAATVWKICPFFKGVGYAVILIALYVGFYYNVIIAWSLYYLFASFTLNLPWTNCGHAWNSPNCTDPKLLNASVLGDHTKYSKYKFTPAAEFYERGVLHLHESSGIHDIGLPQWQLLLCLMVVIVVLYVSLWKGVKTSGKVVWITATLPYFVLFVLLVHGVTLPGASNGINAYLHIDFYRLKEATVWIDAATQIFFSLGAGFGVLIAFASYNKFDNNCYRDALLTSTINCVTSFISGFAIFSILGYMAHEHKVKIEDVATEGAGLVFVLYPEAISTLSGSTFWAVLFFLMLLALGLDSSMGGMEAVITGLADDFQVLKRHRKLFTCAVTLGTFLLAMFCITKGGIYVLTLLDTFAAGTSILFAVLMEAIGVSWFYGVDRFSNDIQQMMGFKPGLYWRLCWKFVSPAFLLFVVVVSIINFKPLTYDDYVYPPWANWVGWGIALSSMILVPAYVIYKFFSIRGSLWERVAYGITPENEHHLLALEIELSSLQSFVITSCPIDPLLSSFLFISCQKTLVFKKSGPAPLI

[12] = target: Adrenergic receptor alpha-1 (Rattus norvegicus) (UniProt P15823+P23944+P43140); assay: Binding affinity towards alpha-1 adrenergic receptor at 1.0 uM concentration; type: protein assay; summary of the method: as §2
[13] = target: Adrenergic receptor alpha-2 (Rattus norvegicus) (UniProt P22086+P19328+P22909); assay: Binding affinity towards alpha-2 adrenergic receptor at 1.0 uM concentration; type: protein assay
Mus musculus [14] = assay: Ability to antagonise intraperitoneal dose; inactive (<10% antagonism) at 30 mg/kg is represented as I-30.; type: functional, organism-based; design: dose 30 mg/kg; summary of the method: as §1
Mus musculus [15] = assay: Ability to antagonise intraperitoneal dose; inactive (<10% antagonism) at 30 mgjkg is represented as I-30.; type: functional, organism-based; summary of the method: as §1
Rattus norvegicus = organism: Rattus norvegicus; assay: Ability to inhibit the uptake of tritiated dopamine (DA) 1 uM concentration; type: functional
Summary of the method: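 Rat brain synaptosomal [3H]dopamine uptake: striatal P2 fraction, test compound at 1.00 μM. Preincubated at 37 °C, then 50–300 nM [3H]DA for 3 min. Blanks on ice. Filtration and scintillation counting; percent inhibition of control uptake.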

[16] = target: Norepinephrine transporter (Rattus norvegicus) (UniProt Q9WTR4); assay: Ability to inhibit the uptake of [3H]norepinephrine (NE) 0.1 uM concentration at rat brain synaptosomes; type: functional, subcellular
Chain of Norepinephrine transporter (Rattus norvegicus) (Q9WTR4 as listed by the source): as the sequence (Q9WTR4 whole entry) above
Summary of the method: (§4)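 Male Wistar rat brain synaptosomes (P2 fraction): hypothalamus for NE, striatum for DA, cerebral cortex for 5-HT. Buffer is Tris- or HEPES-buffered salt medium with glucose, ascorbate and nialamide, pH 7.4 at 37 °C. Preincubated 10 min at 37 °C with compound. Uptake started with [3H]NE 100–300 nM, [3H]DA 50–300 nM or [3H]5-HT 100–200 nM, incubated 3 min (DA) or 6–10 min (NE, 5-HT). Blanks held on ice. Filtered, counted by scintillation.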

[17] = target: Sodium-dependent serotonin transporter (Rattus norvegicus) (UniProt P31652); assay: Ability to inhibit the uptake of [3H]- serotonin(5-HT) 0.1 uM concentration at rat brain synaptosomes; type: functional, subcellular; summary of the method: as §4
Chain of Sodium-dependent serotonin transporter (Rattus norvegicus) (P31652 whole entry): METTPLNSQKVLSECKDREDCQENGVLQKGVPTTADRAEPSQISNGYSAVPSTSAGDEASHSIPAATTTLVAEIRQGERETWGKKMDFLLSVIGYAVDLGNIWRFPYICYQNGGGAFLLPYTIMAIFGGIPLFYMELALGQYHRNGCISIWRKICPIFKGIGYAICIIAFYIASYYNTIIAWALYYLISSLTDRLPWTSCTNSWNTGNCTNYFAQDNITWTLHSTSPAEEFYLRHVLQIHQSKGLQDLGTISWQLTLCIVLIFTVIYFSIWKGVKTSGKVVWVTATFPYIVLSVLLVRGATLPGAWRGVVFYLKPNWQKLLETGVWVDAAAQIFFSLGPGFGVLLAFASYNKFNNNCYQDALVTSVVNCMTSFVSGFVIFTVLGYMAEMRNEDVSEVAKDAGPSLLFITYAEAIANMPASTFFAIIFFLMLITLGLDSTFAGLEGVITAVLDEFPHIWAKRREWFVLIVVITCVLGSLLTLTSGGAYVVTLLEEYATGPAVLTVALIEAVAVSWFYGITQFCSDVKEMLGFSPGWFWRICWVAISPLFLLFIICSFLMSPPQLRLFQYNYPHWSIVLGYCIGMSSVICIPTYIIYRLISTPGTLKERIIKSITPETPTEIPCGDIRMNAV

Mus musculus [18] = organism: Mus musculus; assay: Gross behavioral effects ascertained in mice; C indicates overt convulsant; type: functional, organism-based; summary of the method: as §3
D(2) dopamine receptor = D(2) dopamine receptor (Rattus norvegicus, UniProt P61169); assay: Binding affinity towards Dopamine receptor D2
Chain of D(2) dopamine receptor (P61169 whole entry): as the sequence (P61169 whole entry) above

Mus musculus [19] = organism: Mus musculus; assay: Gross behavioral effects ascertained in mice; D indicates significant depressant properties.; type: functional, organism-based
Summary of the method: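 Male Swiss Webster albino mice, 18–24 g, three per dose, given ip 1, 3, 10, 30, 100 and 300 mg/kg. Gross behaviour observed and held 4 days. Estimated LD50 range from lethality count on day 4. Scored as weak stimulant/depressant, significant stimulant, significant depressant or overt convulsant.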

[20] = target: Sodium-dependent serotonin transporter (Rattus norvegicus) (UniProt P31652); assay: Inhibition of tritiated serotonin(5-HT) uptake at 0.1 uM concentration; type: functional; summary of the method: as §4

| SMILES | Ki [10] [µM] | Ki [11] [µM] | ED50 (Mus musculus [2]) [mg/kg] | ED50 (Mus musculus [3]) [mg/kg] | behavior (Mus musculus [8]) | also measured |
| --- | --- | --- | --- | --- | --- | --- |
| CSc1ccc([C@@H]2CN3CCC[C@@H]3c3ccccc32)cc1 (stereo in doubt; 48b) | – | – | 0.3 | > 30 | – | Ki [1]: 0.208 µM; Ki [4]: 1.03 µM; Ki [5]: 0.314 µM |
| c1ccc([C@H]2CN3CC[C@@H]4CCCC[C@@]43c3ccccc32)cc1 | – | – | – | – | – | ED50 (Mus musculus [14]): inactive; ED50 (Mus musculus [15]): inactive; Inhibition (Rattus norvegicus): 17%; inhibition [16]: 3%; inhibition [17]: 9%; behavior (Mus musculus [18]): Overt convulsant |
| Br.c1ccc([C@H]2Cc3ccccc3[C@@H]3CCCN23)cc1 | – | – | ~3 | ~30 | Weak | Inhibition (Rattus norvegicus): 36%; inhibition [16]: 11%; inhibition [17]: -9% |
| Br.CC(=O)Nc1ccc([C@@H]2CN3CCC[C@@H]3c3ccccc32)cc1 | – | – | 0.042 | 0.037 | – | behavior (Mus musculus [19]): Significant depressant |

The next lines start with results.

| Ki [10] [µM] | Ki [11] [µM] | SMILES | ED50 (Mus musculus [2]) [mg/kg] | ED50 (Mus musculus [3]) [mg/kg] | behavior (Mus musculus [8]) | also measured |
| --- | --- | --- | --- | --- | --- | --- |
| 0.0158 | 0.00065 | COc1cccc([C@@H]2CN3CCC[C@@H]3c3ccccc32)c1 | 0.07 | ~0.2 | Partial stimulant | inhibition [6]: 40%; inhibition [7]: 27%; inhibition [9]: 1%; inhibition [12]: 87%; inhibition [13]: 37% |
| 0.0543 | 0.00095 | FC(F)(F)c1cccc([C@@H]2CN3CCC[C@@H]3c3ccccc32)c1 (stereo in doubt; 37b) | 0.58 | 0.78 | – | Ki [1]: 0.602 µM; Ki (D(2) dopamine receptor): 2.22 µM; Ki [5]: 0.213 µM |
| 0.0389 | 0.0209 | Br.COc1ccc2c(c1)[C@@H]1CCCN1C[C@H]2c1ccccc1 | 8 | ~40 | – | behavior (Mus musculus [19]): Significant depressant; inhibition [20]: 21% |
| – | 0.0014 | Fc1ccc([C@@H]2CN3CCC[C@@H]3c3ccccc32)cc1 | ~0.2 | ~0.2 | Partial stimulant | inhibition [6]: 56% |
